Laboratory results published in ChEMBL document CHEMBL1159028, “Antimicrobial agents from Licaria puchuri-major and their synergistic effect with polygodial” (1992).
In brackets after ≈: the same amount, converted by molar mass.

How the values were obtained:
Assay type in all cases: functional
[1] = system: Corynebacterium ammoniagenes; experiment: Antimicrobial activity against Brevibacterium ammoniagenes ATCC 6872 after 2 days by twofold serial broth dilution method; conditions: ATCC 6872, 48 h
Procedure, shortened: (§1)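 ATCC strains were revived from freeze-dried stock, then grown in medium of 0.8% nutrient broth, 0.5% yeast extract and 0.1% glucose. Twofold serial broth dilution used compound in DMF (1% DMF final), with a top concentration of 800 µg/ml. Cultures were stationary for 2 days, and growth was read as turbidity at OD 660 nm. MIC was the lowest concentration with no growth.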

Staphylococcus aureus = experiment: Antimicrobial activity against Staphylococcus aureus ATCC 12598 after 2 days by twofold serial broth dilution method; conditions: ATCC 12598, 48 h; procedure, shortened: as §1
Streptococcus mutans = experiment: Antimicrobial activity against Streptococcus mutans ATCC 25175 after 2 days by twofold serial broth dilution method; conditions: ATCC 25175, 48 h
Procedure, shortened: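 ATCC strain grown in 3.7% brain heart infusion broth. Twofold serial broth dilution used compound dissolved in DMF (1% DMF final), with a top concentration of 800 µg/ml. After 2 days of stationary culture, growth was read as turbidity at OD 660 nm. MIC was the lowest concentration with no growth.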

Cyberlindnera jadinii = experiment: Antimicrobial activity against Candida utilis ATCC 9226 after 2 days by twofold serial broth dilution method; conditions: Williopsis jadinii, ATCC 9226, 48 h
Procedure, shortened: (§2)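 Yeasts were grown in 2.5% malt extract broth. Twofold serial broth dilution used compound in DMF (1% DMF final), with a top concentration of 800 µg/ml. After 2 days of stationary culture, turbidity was read at OD 660 nm. MIC was the lowest concentration with no growth. Checkerboard combinations with polygodial were tested at least twice per fungus.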

Bacillus subtilis = experiment: Antimicrobial activity against Bacillus subtilis ATCC 9372 after 2 days by twofold serial broth dilution method; conditions: ATCC 9372, 48 h; procedure, shortened: as §1
Saccharomyces cerevisiae = experiment: Antimicrobial activity against Saccharomyces cerevisiae ATCC 7754 after 2 days by twofold serial broth dilution method; conditions: ATCC 7754, 48 h; procedure, shortened: as §2
Cutibacterium acnes = experiment: Antimicrobial activity against Propionibacterium acnes ATCC 11827 after 2 days by twofold serial broth dilution method; conditions: ATCC 11827, 48 h; procedure, shortened: as §1
Escherichia coli = experiment: Antimicrobial activity against Escherichia coli ATCC 9637 after 2 days by twofold serial broth dilution method; conditions: ATCC 9637, 48 h; procedure, shortened: as §1
Pseudomonas aeruginosa = experiment: Antimicrobial activity against Pseudomonas aeruginosa ATCC 10145 after 2 days by twofold serial broth dilution method; conditions: ATCC 10145, 48 h; procedure, shortened: as §1
Penicillium chrysogenum = experiment: Antimicrobial activity against Penicillium chrysogenum ATCC 10106 after 5 days by twofold serial broth dilution method; conditions: ATCC 10106, 120 h
Procedure, shortened: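 Mould was grown in 2.5% malt extract broth with shaking. Compound in DMF (1% final) was serially diluted twofold, to a maximum of 800 µg/ml. Growth was judged by eye after 5 days. MIC was the lowest concentration showing no growth.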

Malassezia furfur = experiment: Antimicrobial activity against Pityrosporum ovale ATCC 14521 by twofold serial broth dilution method
Procedure, shortened: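 Medium: 1% bactopeptone, 0.5% yeast extract, 1% glucose and 0.1% corn oil. Twofold broth dilution used compound in DMF (1% final), with a top concentration of 800 µg/ml. Culture was stationary for 2 days, and growth was scored visually. MIC was the lowest concentration without growth. Checkerboard combinations with polygodial were tested at least twice.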

Klebsiella aerogenes = experiment: Antimicrobial activity against Enterobacter aerogenes ATCC 13048 after 2 days by twofold serial broth dilution method; conditions: ATCC 13048, 48 h; procedure, shortened: as §1

Compound | MIC [1] [µg/mL] | MIC (Staphylococcus aureus) [µg/mL] | MIC (Streptococcus mutans) [µg/mL] | MIC (Cyberlindnera jadinii) [µg/mL] | MIC (Bacillus subtilis) [µg/mL] | MIC (Saccharomyces cerevisiae) [µg/mL] | MIC (Cutibacterium acnes) [µg/mL] | MIC (Escherichia coli) [µg/mL] | MIC (Pseudomonas aeruginosa) [µg/mL] | MIC (Penicillium chrysogenum) [µg/mL] | MIC (Malassezia furfur) [µg/mL] | MIC (Klebsiella aerogenes) [µg/mL]
CC1=CC[C@@H](C(C)(C)O)CC1 [ALPHA-TERPINEOL] | > 800 | > 800 | 400 (≈ 2.59 mM) | 800 (≈ 5.19 mM) | 800 (≈ 5.19 mM) | 800 (≈ 5.19 mM) | 100 (≈ 0.648 mM) | 800 (≈ 5.19 mM) | > 800 | 400 (≈ 2.59 mM) | 400 (≈ 2.59 mM) | > 800
C/C=C/c1ccc(OC)cc1 [ANETHOLE] | 200 (≈ 1.35 mM) | > 800 | 200 (≈ 1.35 mM) | 200 (≈ 1.35 mM) | 400 (≈ 2.7 mM) | 200 (≈ 1.35 mM) | 100 (≈ 0.675 mM) | 200 (≈ 1.35 mM) | > 800 | > 800 | 100 (≈ 0.675 mM) | > 800
C=C1CC/C=C(/C)CC[C@@H]2[C@@H]1CC2(C)C [CARYOPHYLLENE] | 100 (≈ 0.489 mM) | > 800 | > 800 | > 800 | 50 (≈ 0.245 mM) | > 800 | 6.25 (≈ 0.0306 mM) | > 800 | > 800 | > 800 | > 800 | > 800
C=C(C)[C@H]1CC=C(C)CC1 [D-LIMONENE] | > 800 | > 800 | 100 (≈ 0.734 mM) | 200 (≈ 1.47 mM) | 800 (≈ 5.87 mM) | 50 (≈ 0.367 mM) | 50 (≈ 0.367 mM) | > 800 | > 800 | > 800 | 200 (≈ 1.47 mM) | > 800
CCCCCCCCCCCC(=O)O [DODECANOATE] | > 800 | > 800 | > 800 | > 800 | > 800 | > 800 | 50 (≈ 0.25 mM) | > 800 | > 800 | > 800 | > 800 | > 800
CC12CCC(CC1)C(C)(C)O2 [EUCALYPTOL] | > 800 | > 800 | > 800 | > 800 | > 800 | > 800 | 800 (≈ 5.19 mM) | > 800 | > 800 | > 800 | > 800 | > 800
C=CCc1ccc(O)c(OC)c1 [EUGENOL] | 800 (≈ 4.87 mM) | 800 (≈ 4.87 mM) | 400 (≈ 2.44 mM) | 800 (≈ 4.87 mM) | 400 (≈ 2.44 mM) | 800 (≈ 4.87 mM) | 50 (≈ 0.304 mM) | 400 (≈ 2.44 mM) | > 800 | 200 (≈ 1.22 mM) | 100 (≈ 0.609 mM) | > 800
CC1=CCC(C(C)C)=CC1 [GAMMA-TERPINENE] | > 800 | > 800 | 100 (≈ 0.734 mM) | 100 (≈ 0.734 mM) | > 800 | 50 (≈ 0.367 mM) | 50 (≈ 0.367 mM) | > 800 | > 800 | > 800 | 800 (≈ 5.87 mM) | > 800
CC(C)=CCC/C(C)=C/CO [GERANIOL] | 400 (≈ 2.59 mM) | 800 (≈ 5.19 mM) | 200 (≈ 1.3 mM) | 400 (≈ 2.59 mM) | 400 (≈ 2.59 mM) | 400 (≈ 2.59 mM) | 200 (≈ 1.3 mM) | 800 (≈ 5.19 mM) | > 800 | 200 (≈ 1.3 mM) | 100 (≈ 0.648 mM) | > 800
C=CC(C)(O)CCC=C(C)C (centres undefined) [LINALOOL] | 800 (≈ 5.19 mM) | > 800 | 400 (≈ 2.59 mM) | 400 (≈ 2.59 mM) | 800 (≈ 5.19 mM) | 800 (≈ 5.19 mM) | 200 (≈ 1.3 mM) | > 800 | > 800 | 800 (≈ 5.19 mM) | 400 (≈ 2.59 mM) | > 800
C=CCc1ccc(OC)c(OC)c1 [METHYLEUGENOL] | 800 (≈ 4.49 mM) | 800 (≈ 4.49 mM) | 400 (≈ 2.24 mM) | 800 (≈ 4.49 mM) | 800 (≈ 4.49 mM) | 800 (≈ 4.49 mM) | 200 (≈ 1.12 mM) | 800 (≈ 4.49 mM) | > 800 | 800 (≈ 4.49 mM) | 200 (≈ 1.12 mM) | > 800
CC1(C)CCC[C@]2(C)[C@@H](C=O)C(C=O)=CC[C@@H]12 [POLYGODIAL] |  |  |  | 6.25 (≈ 0.0267 mM) |  | 3.13 (≈ 0.0134 mM) |  |  |  |  | 50 (≈ 0.213 mM) | 
C=CCc1ccc2c(c1)OCO2 [SAFROLE] | > 800 | > 800 | 100 (≈ 0.617 mM) | 200 (≈ 1.23 mM) | 400 (≈ 2.47 mM) | 200 (≈ 1.23 mM) | 50 (≈ 0.308 mM) | 400 (≈ 2.47 mM) | > 800 | > 800 | 100 (≈ 0.617 mM) | > 800
CC1=CCC(O)(C(C)C)CC1 (centres undefined) [TERPINEOL] | > 800 | > 800 | > 800 | 800 (≈ 5.19 mM) | > 800 | 800 (≈ 5.19 mM) | 800 (≈ 5.19 mM) | > 800 | > 800 | 800 (≈ 5.19 mM) | 100 (≈ 0.648 mM) | > 800
